In ChEMBL document CHEMBL1124186, “Synthesis and evaluation of tylosin-related macrolides modified at the aldehyde function: a new series of orally effective antibiotics” (1988):
In brackets after ≈: the same amount, converted by molar mass.

Columns and labels:
[1] = test system: Haemophilus influenzae; test: In vitro antimicrobial activity against Haemophilus influenzae.; assay type: functional
[2] = test system: Mus musculus; test: Peripheral plasma levels in mice after oral administration of 50 mg/kg dose for 2 hr; assay type: functional, organism-based; parameters: dose 50 mg/kg
Method in brief: (§1)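 Mice were given the compound orally and sampled for peripheral plasma at each time point. Plasma was assayed microbiologically against Micrococcus luteus seeded in Antibiotic Medium 1. Inhibition zone sizes were read, and concentrations were calculated from each compound's own standard curve. Each value is the mean of five mice per time point.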

[3] = test system: Mus musculus; test: Peripheral plasma levels in mice after oral administration of 50 mg/kg dose for 4 hr; assay type: functional, organism-based; parameters: dose 50 mg/kg; method in brief: as §1
[4] = test system: Mus musculus; test: Peripheral plasma levels in mice after oral administration of 50 mg/kg dose for 0.25 hr; assay type: functional, organism-based; parameters: dose 50 mg/kg; method in brief: as §1
[5] = test system: Mus musculus; test: Peripheral plasma levels in mice after oral administration of 50 mg/kg dose for 1 hr; assay type: functional, organism-based; parameters: dose 50 mg/kg; method in brief: as §1
[6] = test system: Rattus norvegicus; test: Peripheral plasma levels in rats after oral administration of 100 mg/kg dose for 0.25 hr; assay type: functional, organism-based; parameters: dose 100 mg/kg
Method in brief: (§2)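 Rats received 100 mg/kg orally and were sampled for peripheral plasma. Concentrations were measured by Micrococcus luteus agar-diffusion microbiological assay in Antibiotic Medium 1, with zone sizes converted using the standard curve for the appropriate compound. Each value is the average of three rats per time point.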

[7] = test system: Rattus norvegicus; test: Peripheral plasma levels in rats after oral administration of 100 mg/kg dose for 0.5 hr; assay type: functional, organism-based; parameters: dose 100 mg/kg; method in brief: as §2
[8] = test system: Rattus norvegicus; test: Peripheral plasma levels in rats after oral administration of 100 mg/kg dose for 1 hr; assay type: functional, organism-based; parameters: dose 100 mg/kg; method in brief: as §2
[9] = test system: Rattus norvegicus; test: Peripheral plasma levels in rats after oral administration of 100 mg/kg dose for 2 hr; assay type: functional, organism-based; parameters: dose 100 mg/kg; method in brief: as §2
[10] = test system: Rattus norvegicus; test: Peripheral plasma levels in rats after oral administration of 100 mg/kg dose for 4 hr; assay type: functional, organism-based; parameters: dose 100 mg/kg; method in brief: as §2
[11] = test system: Staphylococcus aureus; test: In vitro antimicrobial activity against Staphylococcus aureus X1; assay type: functional
[12] = test system: Streptococcus pyogenes; test: In vivo effective dose against experimental infections in rodent caused by Streptococcus pyogenes C203 when administered sc; assay type: functional
[13] = test system: Streptococcus pneumoniae; test: In vitro antimicrobial activity against Streptococcus pneumoniae; assay type: functional
[14] = test system: Staphylococcus epidermidis; test: In vitro antimicrobial activity against Staphylococcus epidermidis EPI1; assay type: functional
[15] = test system: Enterococcus faecium; test: In vitro antimicrobial activity against Streptococcus faecium X66; assay type: functional, streptococcus fae-cium
[16] = test system: Streptococcus pyogenes; test: In vitro antimicrobial activity against Streptococcus pyogenes C203; assay type: functional
[17] = test system: Mus musculus; test: Peripheral plasma levels in mice after oral administration of 50 mg/kg dose for 0.5 hr; assay type: functional, organism-based; parameters: dose 50 mg/kg; method in brief: as §1
[18] = test system: Streptococcus pyogenes; test: In vivo effective dose against experimental infections in rodent caused by Streptococcus pyogenes C203 when administered orally; assay type: functional; settings: po
[19] = test system: Bacteroides fragilis; test: In vitro antimicrobial activity against anaerobic bacteria bacteroides fragilis 111; assay type: functional
[20] = test system: Bacteroides fragilis; test: In vitro antimicrobial activity against anaerobic bacteria bacteroides fragilis 1877; assay type: functional
[21] = test system: Bacteroides fragilis; test: In vitro antimicrobial activity against anaerobic bacteria bacteroides fragilis 1936B,; assay type: functional
[22] = test system: Eikenella corrodens; test: In vitro antimicrobial activity against anaerobic bacteria bacteroides corrodens 1874; assay type: functional
[23] = test system: Phocaeicola vulgatus; test: In vitro antimicrobial activity against anaerobic bacteria bacteroides vulgatus 1211; assay type: functional
[24] = test system: Prevotella melaninogenica; test: In vitro antimicrobial activity against anaerobic bacteria bacteroides melaninogenicus 1856,; assay type: functional
[25] = test system: Bacteroides thetaiotaomicron; test: In vitro antimicrobial activity against anaerobic bacteria bacteroides thetaiotaomicron 1438; assay type: functional
[26] = test system: Clostridioides difficile; test: In vitro antimicrobial activity against anaerobic bacteria Clostridium difficile 2994; assay type: functional
[27] = test system: Clostridium perfringens; test: In vitro antimicrobial activity against anaerobic bacteria clostridium perfringens 81,; assay type: functional
[28] = test system: Clostridium septicum; test: In vitro antimicrobial activity against anaerobic bacteria clostridium septicum 1128; assay type: functional
[29] = test system: Chlamydia trachomatis; test: In vitro antimicrobial activity against chlamydia trachomatis.; assay type: functional
[30] = test system: Fusobacterium; test: In vitro antimicrobial activity against anaerobic bacteria fusobacterium symbiosum 1470; assay type: functional
[31] = test system: Haemophilus influenzae; test: In vitro antimicrobial activity against aerobic bacteria Haemophilus influenzae 76; assay type: functional
[32] = test system: Haemophilus influenzae; test: In vitro antimicrobial activity against aerobic bacteria Haemophilus influenzae MX366,; assay type: functional
[33] = test system: Haemophilus parainfluenzae; test: In vitro antimicrobial activity against aerobic bacteria Haemophilus parainfluenzae 9796; assay type: functional
[34] = In vitro antimicrobial activity against anaerobic bacteria peptostreptococcus intermedius 1264; assay type: functional
[35] = test system: Peptoniphilus asaccharolyticus; test: In vitro antimicrobial activity against anaerobic bacteria peptococcus asaccharolyticus 1302; assay type: functional
[36] = test system: Anaerococcus prevotii; test: In vitro antimicrobial activity against anaerobic bacteria peptococcus prevoti 1281; assay type: functional
[37] = test system: Cutibacterium acnes; test: In vitro antimicrobial activity against anaerobic bacteria propionibacterium acnes 79; assay type: functional
[38] = test system: Streptococcus; test: In vitro antimicrobial activity against aerobic bacteria Streptococcus B 14; assay type: functional
[39] = test system: Streptococcus; test: In vitro antimicrobial activity against aerobic bacteria Streptococcus D 8043; assay type: functional
[40] = test system: Streptococcus; test: In vitro antimicrobial activity against aerobic bacteria Streptococcus D 9960; assay type: functional
[41] = test system: Staphylococcus epidermidis; test: In vitro antimicrobial activity against aerobic bacteria Streptococcus epi 270; assay type: functional
[42] = test system: Staphylococcus aureus; test: In vitro antimicrobial activity against aerobic bacteria Staphylococcus aureus 513E; assay type: functional
[43] = test system: Staphylococcus aureus; test: In vitro antimicrobial activity against aerobic bacteria Staphylococcus aureus V140,; assay type: functional
[44] = test system: Staphylococcus aureus; test: In vitro antimicrobial activity against aerobic bacteria Staphylococcus aureus V41; assay type: functional
[45] = test system: Staphylococcus aureus; test: In vitro antimicrobial activity against aerobic bacteria Staphylococcus aureus X400; assay type: functional
[46] = test system: Streptococcus pneumoniae; test: In vivo effective dose against experimental infections in mice Streptococcus pneumoniae park when administered orally; assay type: functional; settings: po
[47] = test system: Streptococcus pneumoniae; test: In vivo effective dose against experimental infections in mice Streptococcus pneumoniae park when administered sc; assay type: functional
[48] = test system: Streptococcus pneumoniae; test: In vitro antimicrobial activity against aerobic bacteria Streptococcus pneumoniae B1-438; assay type: functional, streptococcus pneum
[49] = test system: Staphylococcus epidermidis; test: In vitro antimicrobial activity against aerobic bacteria Streptococcus epi 222; assay type: functional
[50] = test system: Streptococcus; test: In vitro antimicrobial activity against aerobic bacteria Streptococcus B 5; assay type: functional
[51] = test system: Staphylococcus aureus; test: In vitro antimicrobial activity against aerobic bacteria Staphylococcus aureus V135; assay type: functional
[52] = test system: Haemophilus influenzae; test: In vitro antimicrobial activity against aerobic bacteria Haemophilus influenzae 465; assay type: functional
[53] = test system: Prevotella melaninogenica; test: In vitro antimicrobial activity against anaerobic bacteria bacteroides melaninogenicus 2736; assay type: functional
[54] = test system: Fusobacterium necrophorum; test: In vitro antimicrobial activity against anaerobic bacteria usobacterium necrophorum 6054A; assay type: functional
[55] = test system: Collinsella aerofaciens; test: In vitro antimicrobial activity against anaerobic bacteria eubacterium aerofaciens 1235; assay type: functional
[56] = test system: Streptococcus; test: In vitro antimicrobial activity against aerobic bacteria Streptococcus D 2041; assay type: functional
[57] = test system: Peptostreptococcus anaerobius; test: In vitro antimicrobial activity against anaerobic bacteria eubacterium peptostreptococcus anaerobius 1428,; assay type: functional

## CC[C@H]1OC(=O)C[C@@H](O)[C@H](C)[C@@H](O[C@@H]2O[C@H](C)[C@@H](O)[C@H](N(C)C)[C@H]2O)[C@@H](CCF)C[C@@H](C)C(=O)/C=C/C(C)=C/[C@@H]1CO[C@@H]1O[C@H](C)[C@@H](O)[C@@H](OC)[C@H]1OC
[1]
  MIC: 16 µg/mL (≈ 20.6 µM)
[2]
  Concentration: 0.4 µg/mL
[3]
  Concentration: 0.1 µg/mL
[4]
  Concentration: < 0.1 µg/mL
[5]
  Concentration: 0.2 µg/mL
[6]
  Concentration: 0.3 µg/mL
[7]
  Concentration: 0.5 µg/mL
[8]
  Concentration: 0.1 µg/mL
[9]
  Concentration: 1.9 µg/mL
[10]
  Concentration: 1.5 µg/mL
[11]
  MIC: 0.25 µg/mL (≈ 0.322 µM)
[12]
  ED50: 5 mg/kg
[13]
  MIC: 2 µg/mL (≈ 2.58 µM)
[14]
  MIC: 0.12 µg/mL (≈ 0.155 µM)
[15]
  MIC: 8 µg/mL (≈ 10.3 µM)
[16]
  MIC: 0.25 µg/mL (≈ 0.322 µM)
[17]
  Concentration: < 0.1 µg/mL
[18]
  ED50: 8 mg/kg

## CC[C@H]1OC(=O)C[C@@H](O)[C@H](C)[C@@H](O[C@@H]2O[C@H](C)[C@@H](O)[C@H](N(C)C)[C@H]2O)[C@@H](CCOc2ccc(-c3ccccc3)cc2)C[C@@H](C)C(=O)/C=C/C(C)=C/[C@@H]1CO[C@@H]1O[C@H](C)[C@@H](O)[C@@H](OC)[C@H]1OC
[19]
  MIC: 4 µg/mL (≈ 4.32 µM)
[20]
  MIC: 2 µg/mL (≈ 2.16 µM)
[21]
  MIC: 4 µg/mL (≈ 4.32 µM)
[22]
  MIC: 2 µg/mL (≈ 2.16 µM)
[23]
  MIC: < 0.5 µg/mL
[24]
  MIC: < 0.5 µg/mL
[25]
  MIC: 2 µg/mL (≈ 2.16 µM)
[26]
  MIC: < 0.5 µg/mL
[27]
  MIC: < 0.5 µg/mL
[28]
  MIC: < 0.5 µg/mL
[29]
  MIC: > 2 µg/mL
[30]
  MIC: 2 µg/mL (≈ 2.16 µM)
[31]
  MIC: 16 µg/mL (≈ 17.3 µM)
[32]
  MIC: 16 µg/mL (≈ 17.3 µM)
[1]
  MIC: 16 µg/mL (≈ 17.3 µM)
[33]
  MIC: 32 µg/mL (≈ 34.6 µM)
[34]
  MIC: < 0.5 µg/mL
[35]
  MIC: < 0.5 µg/mL
[36]
  MIC: 1 µg/mL (≈ 1.08 µM)
[37]
  MIC: < 0.5 µg/mL
[38]
  MIC: 1 µg/mL (≈ 1.08 µM)
[39]
  MIC: 0.25 µg/mL (≈ 0.27 µM)
[40]
  MIC: 0.5 µg/mL (≈ 0.54 µM)
[41]
  MIC: 128 µg/mL (≈ 138 µM)
[11]
  MIC: 0.5 µg/mL (≈ 0.54 µM)
[42]
  MIC: 0.25 µg/mL (≈ 0.27 µM)
[43]
  MIC: 0.25 µg/mL (≈ 0.27 µM)
[44]
  MIC: 0.25 µg/mL (≈ 0.27 µM)
[45]
  MIC: 0.25 µg/mL (≈ 0.27 µM)
[46]
  ED50: 37 mg/kg
[47]
  ED50: > 20 mg/kg
[48]
  MIC: 32 µg/mL (≈ 34.6 µM)
[12]
  ED50: > 10 mg/kg
[13]
  MIC: 0.25 µg/mL (≈ 0.27 µM)
[14]
  MIC: 0.5 µg/mL (≈ 0.54 µM)
[49]
  MIC: 0.12 µg/mL (≈ 0.13 µM)
[15]
  MIC: 0.5 µg/mL (≈ 0.54 µM)
[16]
  MIC: 0.25 µg/mL (≈ 0.27 µM)
[50]
  MIC: 2 µg/mL (≈ 2.16 µM)
[51]
  MIC: 0.25 µg/mL (≈ 0.27 µM)
[52]
  MIC: 16 µg/mL (≈ 17.3 µM)
[53]
  MIC: < 0.5 µg/mL
[54]
  MIC: 4 µg/mL (≈ 4.32 µM)
[55]
  MIC: < 0.5 µg/mL
[56]
  MIC: 0.5 µg/mL (≈ 0.54 µM)
[57]
  MIC: < 0.5 µg/mL
[18]
  ED50: 25 mg/kg
